Measurements: ChEMBL document CHEMBL4130482, “Synthesis and Antimicrobial Evaluation of Fire Ant Venom Alkaloid Based 2-Methyl-6-alkyl-Δ1,6-piperideines” (J Nat Prod, 2017)
Converted amounts (≈) assume the structure as drawn. The source made the active and inactive calls. No cut-off for these calls is given here.

Experiments:
Leishmania donovani [1] = assay: Antileishmanial activity against promastigote form of Leishmania donovani after 72 hrs by Alamar blue assay; format: functional, organism-based
Summary of the method: (§1)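 Alamar Blue viability assay on L. donovani promastigotes, axenic amastigotes, THP1-cell amastigotes, and T. brucei trypomastigotes. Organisms at 2 × 10^6 cells/mL were exposed to serially diluted compounds for 72 h at 26 °C. IC50 and IC90 were determined. Test compounds were run up to 10 μg/mL. Values are means with standard deviations from two independent experiments, each in duplicate.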

THP-1 = assay: (§2) Cytotoxicity against human THP1 cells; format: cell-based; settings: Homo sapiens, THP-1
Summary of the method: (§3)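 Human THP-1 cells were exposed to test compounds at up to 10 μg/mL. Values are from two independent experiments, each with two replicates.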

[2] = as §2; format: cell-based, THP-1; settings: human, THP-1 cells; summary of the method: as §3
Leishmania donovani [3] = assay: Antileishmanial activity against amastigote form of Leishmania donovani infected in human THP1 cells after 72 hrs by Alamar blue assay; format: functional, organism-based; settings: THP-1, 72 h; summary of the method: as §1
Leishmania donovani [4] = assay: Antileishmanial activity against […] amastigote form of Leishmania donovani after 72 hrs by Alamar blue assay; format: functional, organism-based; summary of the method: as §1
Cryptococcus neoformans = assay: Antimicrobial activity against Cryptococcus neoformans ATCC 90113 after 72 hrs by CLSI method; format: functional, organism-based; settings: ATCC 90113, 72 h
Summary of the method: (§4)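 Antifungal susceptibility was tested by a modified CLSI (formerly NCCLS) broth method. Strains were C. neoformans ATCC 90113, C. albicans ATCC 90028, and A. fumigatus ATCC 204305, obtained from ATCC. Amphotericin B served as the positive control.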

Candida albicans [5] = assay: Antimicrobial activity against Candida albicans ATCC 90028 after 48 hrs by CLSI method; format: functional, organism-based; summary of the method: as §4
Enterococcus faecium [6] = assay: Antimicrobial activity against vancomycin-resistant Enterococcus faecium ATCC 700221 at 2 ug/ml by CLSI method; format: functional, organism-based
Pseudomonas aeruginosa = assay: Antimicrobial activity against Pseudomonas aeruginosa ATCC 2108 at 20 ug/ml by CLSI method; format: functional, organism-based
Staphylococcus aureus = assay: Antimicrobial activity against methicillin-resistant Staphylococcus aureus ATCC 1708 at 20 ug/ml by CLSI method; format: functional, organism-based
Enterococcus faecium [7] = assay: Antimicrobial activity against vancomycin-resistant Enterococcus faecium ATCC 700221 by CLSI method; format: functional, organism-based
Summary of the method: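 VRE E. faecium ATCC 700221 strain, tested by a modified CLSI susceptibility method. Methicillin and vancomycin served as positive controls. The read-outs were 50% growth inhibition (IC50) and minimum inhibitory concentration (MIC).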

Escherichia coli = assay: Antimicrobial activity against Escherichia coli ATCC 2452 at 20 ug/ml by CLSI method; format: functional, organism-based
Trypanosoma brucei = assay: Antitrypanosomal activity against trypomastigote form of Trypanosoma brucei after 72 hrs by Alamar blue assay; format: functional, organism-based; summary of the method: as §1
Aspergillus fumigatus = assay: Antimicrobial activity against Aspergillus fumigatus ATCC 204305 at 20 ug/ml after 48 hrs by CLSI method; format: functional, organism-based
Enterococcus faecium [8] = assay: Antimicrobial activity against vancomycin-resistant Enterococcus faecium ATCC 700221 at 20 ug/ml by CLSI method; format: functional, organism-based
Candida albicans [9] = assay: Antimicrobial activity against Candida albicans ATCC 90028 at 20 ug/ml after 48 hrs by CLSI method; format: functional, organism-based

SMILES | IC50 (Leishmania donovani [1]) | IC90 (Leishmania donovani [1]) | IC50 (THP-1) | IC90 [2] | IC50 (Leishmania donovani [3]) | IC90 (Leishmania donovani [3]) | IC50 (Leishmania donovani [4]) | IC90 (Leishmania donovani [4]) | IC50 (Cryptococcus neoformans) | MIC (Cryptococcus neoformans) | IC50 (Candida albicans [5]; ATCC 90028, 48 h) | MIC (Candida albicans [5]; ATCC 90028, 48 h) | Activity (Pseudomonas aeruginosa) | Activity (Staphylococcus aureus) | Activity (Escherichia coli) | IC50 (Trypanosoma brucei) | IC90 (Trypanosoma brucei) | Activity (Aspergillus fumigatus) | Activity (Enterococcus faecium [8]) | further results
C[C@@H]1[C@H](O)[C@@H](C)/C=C/C=C/C=C/C=C/C=C/C=C/C=C/[C@H](O[C@@H]2O[C@H](C)[C@@H](O)[C@H](N)[C@@H]2O)C[C@@H]2O[C@](O)(C[C@@H](O)C[C@@H](O)[C@H](O)CC[C@@H](O)C[C@@H](O)CC(=O)O[C@H]1C)C[C@H](O)[C@H]2C(=O)O [AMPHOTERICIN B] | 0.2 mg/L (≈ 0.216 µM) | 0.5 mg/L (≈ 0.541 µM) | > 2 mg/L | > 2 mg/L | 0.2 mg/L (≈ 0.216 µM) | 0.4 mg/L (≈ 0.433 µM) | 0.9 mg/L (≈ 0.974 µM) | 1.4 mg/L (≈ 1.52 µM) | < 0.1 mg/L | 0.1 mg/L (≈ 0.108 µM) | < 0.1 mg/L | 0.1 mg/L (≈ 0.108 µM) | – | – | – | – | – | – | – | Activity (Enterococcus faecium [6]): inactive
CCCCCCCCCCCCCCCC1=NC(C)CCC1 (configuration not stated) | 5.7 mg/L (≈ 18.5 µM) | 7.9 mg/L (≈ 25.7 µM) | > 10 mg/L | > 10 mg/L | 3.1 mg/L (≈ 10.1 µM) | > 10 mg/L | > 10 mg/L | > 10 mg/L | 6.6 mg/L (≈ 21.5 µM) | 10 mg/L (≈ 32.5 µM) | 12.4 mg/L (≈ 40.3 µM) | 20 mg/L (≈ 65 µM) | inactive | inactive | inactive | 2.7 mg/L (≈ 8.78 µM) | 3.6 mg/L (≈ 11.7 µM) | inactive | – | IC50 (Enterococcus faecium [7]): 19.4 mg/L (≈ 63.1 µM); MIC (Enterococcus faecium [7]): 20 mg/L (≈ 65 µM)
NCCCC(N)(C(=O)O)C(F)F (configuration not stated) [EFLORNITHINE] | – | – | – | – | – | – | – | – | – | – | – | – | – | – | – | 6.1 mg/L (≈ 33.5 µM) | 12.1 mg/L (≈ 66.4 µM) | – | – | –
CCCCCCCCCCCCCCC1=NC(C)CCC1 (configuration not stated) | 6.7 mg/L (≈ 22.8 µM) | 9 mg/L (≈ 30.7 µM) | > 10 mg/L | > 10 mg/L | 3.4 mg/L (≈ 11.6 µM) | 8.8 mg/L (≈ 30 µM) | > 10 mg/L | > 10 mg/L | 8.3 mg/L (≈ 28.3 µM) | 13.3 mg/L (≈ 45.3 µM) | 17.1 mg/L (≈ 58.3 µM) | – | inactive | inactive | inactive | 4 mg/L (≈ 13.6 µM) | 6.8 mg/L (≈ 23.2 µM) | inactive | inactive | MIC (Candida albicans [5]): inactive
CCCCCCCCCCCCCCCCC1=NC(C)CCC1 (configuration not stated) | 5 mg/L (≈ 15.5 µM) | 8.3 mg/L (≈ 25.8 µM) | > 10 mg/L | > 10 mg/L | > 10 mg/L | > 10 mg/L | > 10 mg/L | > 10 mg/L | 9.9 mg/L (≈ 30.8 µM) | 20 mg/L (≈ 62.2 µM) | – | – | inactive | inactive | inactive | 3.5 mg/L (≈ 10.9 µM) | 6.5 mg/L (≈ 20.2 µM) | inactive | inactive | Activity (Candida albicans [9]): inactive
